Calls of active or inactive are those of the source. No cut-off for these calls is given here.
How the values were obtained:
MGC-803 [1] = assay: Induction of apoptosis in human MGC-803 cells assessed as downregulation of c-IAP1 at 20 to 60 nM incubated for 48 hrs by Western blot analysis; format: functional, cell-based; details: dose 20-60 nM
In short: (§1)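 Western blot on MGC-803 and SGC-7901 cells given 20, 40 and 60 nM compound or DMSO for 48 h. Denatured lysates were run on SDS-PAGE and transferred to PVDF, then probed with primary and secondary antibodies to detect apoptosis-related proteins.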

MGC-803 [2] = assay: Induction of apoptosis in human MGC-803 cells assessed as upregulation of Noxa at 20 to 60 nM incubated for 48 hrs by Western blot analysis; format: functional, cell-based; details: dose 20-60 nM; in short: as §1
MGC-803 [3] = assay: Induction of apoptosis in human MGC-803 cells assessed as downregulation of XIAP at 20 to 60 nM incubated for 48 hrs by Western blot analysis; format: functional, cell-based; details: dose 20-60 nM; in short: as §1
MGC-803 [4] = assay: Induction of cell cycle arrest in human MGC-803 cells assessed as upregulation of Histone-H3 Ser10 at 20 to 60 nM incubated for 48 hrs by Western blot analysis; format: functional, cell-based; details: dose 20-60 nM
In short: (§2)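 Cells grown in RPMI-1640 with 10% FBS, penicillin/streptomycin at 37 °C, 5% CO2. Exposure to 20, 40 or 60 nM for 48 h alongside DMSO control. Lysates denatured, resolved by SDS-PAGE, transferred to PVDF, blocked, then probed with primary and secondary antibodies.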

SGC-7901 [5] = assay: Activation of Hippo signaling pathway in human SGC-7901 cells assessed as increase in MST1/2 phosphorylation at 20 to 60 nM incubated for 48 hrs by Western blot analysis; format: cell-based; details: filed as activator, dose 20-60 nM
In short: (§3)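 Western blot on gastric cancer cells exposed to compound or DMSO at 20, 40 and 60 nM for 48 h. Cells were lysed, then the denatured lysates were separated by SDS-PAGE and transferred to PVDF. Membranes were blocked and probed with primary and then secondary antibodies. Hippo pathway proteins were detected.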

SGC-7901 [6] = assay: Activation of Hippo signaling pathway in human SGC-7901 cells assessed as downregulation of YAP at 20 to 60 nM incubated for 48 hrs by Western blot analysis; format: cell-based; details: filed as activator, dose 20-60 nM; in short: as §3
SGC-7901 [7] = assay: Antiproliferative activity against human SGC-7901 cells assessed as reduction in cell viability incubated for 48 hrs by MTT assay; format: functional, cell-based; details: SGC-7901, 48 h
In short: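 MTT assay. 5,000 cells per well in RPMI-1640 with 10% FBS and penicillin/streptomycin at 37 °C, 5% CO2. Compound added 24 h after seeding and left for 48 h. MTT was then added for 4 h at 37 °C, formazan dissolved in DMSO and absorbance read at 490 nm. IC50 calculated from three independent experiments.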

MGC-803 [8] = assay: Activation of Hippo signaling pathway in human […] cells assessed as decrease in Bcl-2 expression incubated for 48 hrs by Western blot analysis; format: cell-based; details: filed as activator, dose 20-60 nM; in short: as §3
SGC-7901 [9] = assay: Induction of apoptosis in human SGC-7901 cells assessed as upregulation of t-Bid at 20 to 60 nM incubated for 48 hrs by Western blot analysis; format: functional, cell-based; details: dose 20-60 nM; in short: as §2
SGC-7901 [10] = assay: Induction of apoptosis in human SGC-7901 cells assessed as early apoptotic cells at 40 nM incubated for 48 hrs by annexin V-FITC and PI staining based flow cytometry analysis (reference value: 1.4 %); format: functional
GES1 = assay: Cytotoxicity against human GES1 cells assessed as reduction in cell viability at 60 nmol/L incubated for 48 hrs by MTT assay; format: functional; details: GES1, read-out: INH
In short: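 MTT viability in gastric cell lines grown in RPMI-1640 with 10% FBS at 37 °C, 5% CO2. Compound at 20, 40 and 60 nM for 48 h, starting 24 h after seeding 5,000 cells per well. MTT for 4 h, formazan dissolved in DMSO, absorbance at 490 nm. Inhibition expressed relative to control.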

SGC-7901 [11] = assay: Activation of Hippo signaling pathway in human SGC-7901 cells assessed as downregulation of TEAD at 20 to 60 nM incubated for 48 hrs by Western blot analysis; format: cell-based; details: filed as activator, dose 20-60 nM; in short: as §3
MGC-803 [12] = assay: Induction of apoptosis in human MGC-803 cells assessed as increase in PARP cleavage at 20 to 60 nM incubated for 48 hrs by Western blot analysis; format: functional, cell-based; details: dose 20-60 nM; in short: as §1
MGC-803 [13] = assay: Inhibition of tubulin polymerization in human MGC-803 cells assessed as decrease in microtubule formation at 20 to 60 nmol/L by DAPI staining based microscopic analysis; format: cell-based; details: dose 20-60 nmol/L
In short: (§4)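 Cells cultured in RPMI-1640 with 10% FBS at 37 °C, 5% CO2, treated 48 h with 20, 40 and 60 nM; stained for β-tubulin (green) and nuclei (blue) and examined by microscopy.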

MGC-803 [14] = assay: Induction of apoptosis in human MGC-803 cells assessed as upregulation of DR5 at 20 to 60 nM incubated for 48 hrs by Western blot analysis; format: functional, cell-based; details: dose 20-60 nM; in short: as §1
MGC-803 [15] = assay: Induction of apoptosis in human MGC-803 cells assessed as early apoptotic cells at 20 nM incubated for 48 hrs by annexin V-FITC and PI staining based flow cytometry analysis (reference value: 2.9 %); format: functional
MGC-803 [16] = assay: Induction of apoptosis in human MGC-803 cells assessed as fragmentation of cells at 20 to 60 nM; format: functional, cell-based; details: dose 20-60 nM
MGC-803 [17] = assay: Induction of apoptosis in human MGC-803 cells assessed as upregulation of Bax at 20 to 60 nM incubated for 48 hrs by Western blot analysis; format: functional, cell-based; details: dose 20-60 nM; in short: as §1
SGC-7901 [18] = assay: Induction of apoptosis in human SGC-7901 cells assessed as downregulation of Bcl-xl at 20 to 60 nM incubated for 48 hrs by Western blot analysis; format: functional, cell-based; details: dose 20-60 nM; in short: as §1
[19] = Inhibition of pig brain tubulin polymerization in presence of GTP by spectrophotometric method; set-up: species or system Sus scrofa
In short: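 Tubulin purified from pig brain by three temperature-dependent assembly/disassembly cycles in PIPES pH 6.5 (100 mM), 1.0 mM MgSO4, 2.0 mM EGTA, 1.0 mM GTP, 1.0 mM 2-mercaptoethanol, then phosphocellulose chromatography. Protein mixed with compound in PEM buffer with 1 mM GTP and 5% glycerol.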

MGC-803 [20] = assay: Induction of apoptosis in human MGC-803 cells assessed as upregulation of Bak at 20 to 60 nM incubated for 48 hrs by Western blot analysis; format: functional, cell-based; details: dose 20-60 nM; in short: as §1
SGC-7901 [21] = assay: Induction of apoptosis in human SGC-7901 cells assessed as late apoptotic cells at 60 nM incubated for 48 hrs by annexin V-FITC and PI staining based flow cytometry analysis (reference value: 2.4 %); format: functional
SGC-7901 [22] = assay: Induction of apoptosis in human SGC-7901 cells assessed as early apoptotic cells at 20 nM incubated for 48 hrs by annexin V-FITC and PI staining based flow cytometry analysis (reference value: 1.4 %); format: functional
MGC-803 [23] = assay: Induction of apoptosis in human MGC-803 cells assessed as upregulation of FADD at 20 to 60 nM incubated for 48 hrs by Western blot analysis; format: functional, cell-based; details: dose 20-60 nM; in short: as §1
SGC-7901 [24] = assay: Induction of apoptosis in human SGC-7901 cells assessed as downregulation of c-IAP1 at 20 to 60 nM incubated for 48 hrs by Western blot analysis; format: functional, cell-based; details: dose 20-60 nM; in short: as §1
MGC-803 [25] = assay: Inhibition of tubulin polymerization in human MGC-803 cells assessed as decrease in filamentous structure at 20 to 60 nmol/L by DAPI staining based microscopic analysis; format: cell-based; details: dose 20-60 nmol/L; in short: as §4

## COc1ccc(CN(C(=O)CSc2nc3ccccc3s2)c2cc(OC)c(OC)c(OC)c2)cc1O
MGC-803 [1]
  Activity: Active
MGC-803 [2]
  Activity: Active
MGC-803 [3]
  Activity: Active
MGC-803 [4]
  Activity: Active
SGC-7901 [5]
  Activity: Active
SGC-7901 [6]
  Activity: Active
SGC-7901 [7]
  IC50: 49 nM
MGC-803 [8]
  Activity: Dose-dependent effect
SGC-7901 [9]
  Activity: Active
SGC-7901 [10]
  Activity: 9.5%
GES1
  inhibition at 0.06 µM: < 20%
SGC-7901 [11]
  Activity: Active
MGC-803 [12]
  Activity: Active
MGC-803 [13]
  Activity: Active
MGC-803 [14]
  Activity: Active
MGC-803 [15]
  Activity: 4.4%
MGC-803 [16]
  Activity: Active
MGC-803 [17]
  Activity: Active
SGC-7901 [18]
  Activity: Active
[19]
  IC50: 1900 nM
MGC-803 [20]
  Activity: Active
SGC-7901 [21]
  Activity: 47.3%
SGC-7901 [22]
  Activity: 4.2%
MGC-803 [23]
  Activity: Active
SGC-7901 [24]
  Activity: Active
MGC-803 [25]
  Activity: Active

Reference: ChEMBL document CHEMBL4765386, “Discovery of tertiary amide derivatives incorporating benzothiazole moiety as anti-gastric cancer agents in vitro via inhibiting tubulin polymerization and activating the Hippo signaling pathway” (Eur J Med Chem, 2020)
